We go through four molecules from ChEMBL document CHEMBL1145383, “Synthesis of stable and potent delta/mu opioid peptides: analogues of H-Tyr-c[D-Cys-Gly-Phe-D-Cys]-OH by ring-closing metathesis” (J Med Chem, 2007).

A word on the Ki: it is the dissociation constant of the complex between target and ligand, obtained from inhibition or displacement. Low readings indicate tighter binding, high ones weaker binding. Usually EC50 stands for the concentration at which the effect is half-maximal. A low value points to higher potency in that assay. The term Emax denotes the greatest response seen or fitted, relative to the assay's reference. As usually defined, the IC50 is the concentration needed to halve the response being measured.

Assay [1] has as its target Kappa-type opioid receptor (Cavia porcellus, UniProt P41144). Kind of assay: Displacement of [3H]U-69593 from kappa opioid receptor in guinea pig brain membrane. It is filed as cell membranes. In general terms: Displacement assays read how much labelled ligand stays bound in the presence of the test substance.
In assay [2] the target is T1, Mu-type opioid receptor (Homo sapiens, UniProt P35372). As to the kind of experiment: Agonist activity at human mu opioid receptor by [35S]GTP-gamma-S binding assay. It is filed as functional. In general terms: Binding of GTPγS marks nucleotide exchange on a G protein.
The target in assay [3] is T1, Mu-type opioid receptor. Kind of assay: Agonist activity at human mu opioid receptor by [35S]GTP-gamma-S binding assay relative to control. It counts as functional.
Assay [4] concerns the target Delta-type opioid receptor (Mus musculus, UniProt P32300). As to the kind of experiment: Agonist activity at delta opioid receptor in mouse vas deferens assessed as inhibition of electrically-evoked muscle contraction. It counts as functional, tissue-based. A digest of the protocol: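 Mouse vas deferens from male ICR mice (25–30 g), bathed in oxygenated (95% O2/5% CO2) magnesium-free Krebs bicarbonate at 37 °C. Tension 0.5 g, stimulated transmurally at 0.1 Hz with 2.0 ms pulses at supramaximal voltage. Agonist contact 3 min, then rinse and 8 min recovery. IC50 from Hill fit of mean data, n ≥ 4 tissues.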

Assay [5] concerns the target Mu-type opioid receptor (Cavia porcellus, UniProt P97266). Kind of assay: Agonist activity at mu opioid receptor in isolated guinea pig ileum assessed as inhibition of electrically-evoked myenteric muscle contraction. It is filed as functional, tissue-based. The essentials: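 Longitudinal muscle-myenteric plexus from male Hartley guinea pigs (150–400 g), in oxygenated (95% O2/5% CO2) Krebs bicarbonate at 37 °C. Tension 1 g, transmural stimulation at 0.1 Hz with 0.4 ms pulses at supramaximal voltage. Agonist left 3 min, then washout and 8 min re-equilibration. IC50 by nonlinear least-squares Hill fit of mean data from at least four tissues.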

Assay [6] addresses T2, Delta-type opioid receptor (Homo sapiens, UniProt P41143). As to the kind of experiment: Agonist activity at human delta opioid receptor by [35S]GTP-gamma-S binding assay relative to control. It is filed as functional.
The target of assay [7] is T2, Delta-type opioid receptor. Kind of assay: Agonist activity at human delta opioid receptor by [35S]GTP-gamma-S binding assay. It is filed as functional. A digest of the protocol: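 Cells expressing hDOR were incubated with increasing test concentrations plus 0.1 nM [35S]GTPγS, in duplicate, for 90 min at 30 °C. Reaction stopped by vacuum filtration through GF/B filters pretreated with assay buffer. Filters washed four times with ice-cold 15 mM Tris/120 mM NaCl, pH 7.4, and bound label counted by liquid scintillation after overnight extraction.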

Chain of Kappa-type opioid receptor (P41144 whole entry): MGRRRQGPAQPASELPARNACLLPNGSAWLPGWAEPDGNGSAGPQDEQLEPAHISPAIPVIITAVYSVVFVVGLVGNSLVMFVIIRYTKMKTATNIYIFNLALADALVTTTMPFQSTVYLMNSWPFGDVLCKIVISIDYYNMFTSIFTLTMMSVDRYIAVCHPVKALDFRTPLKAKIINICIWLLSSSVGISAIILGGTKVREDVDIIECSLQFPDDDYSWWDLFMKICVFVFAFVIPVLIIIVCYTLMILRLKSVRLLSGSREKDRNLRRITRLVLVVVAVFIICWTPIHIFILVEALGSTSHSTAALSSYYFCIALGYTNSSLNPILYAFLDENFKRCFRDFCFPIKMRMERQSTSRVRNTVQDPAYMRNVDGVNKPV
T1 sequence (P35372 whole entry): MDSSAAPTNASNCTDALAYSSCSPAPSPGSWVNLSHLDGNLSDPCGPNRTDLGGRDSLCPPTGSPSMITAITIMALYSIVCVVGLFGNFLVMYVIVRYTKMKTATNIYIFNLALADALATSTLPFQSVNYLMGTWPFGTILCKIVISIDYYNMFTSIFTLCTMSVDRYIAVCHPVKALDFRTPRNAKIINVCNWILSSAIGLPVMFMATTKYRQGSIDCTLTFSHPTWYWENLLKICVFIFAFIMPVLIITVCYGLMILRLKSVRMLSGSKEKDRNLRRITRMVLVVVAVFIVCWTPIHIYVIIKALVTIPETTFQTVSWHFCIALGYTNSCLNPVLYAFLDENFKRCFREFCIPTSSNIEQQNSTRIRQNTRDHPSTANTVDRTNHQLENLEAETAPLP
Chain of Mu-type opioid receptor (Cavia porcellus, UniProt P97266) (P97266 whole entry): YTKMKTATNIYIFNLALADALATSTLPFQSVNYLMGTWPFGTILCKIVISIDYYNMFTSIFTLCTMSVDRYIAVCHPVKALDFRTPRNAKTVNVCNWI
Chain of Delta-type opioid receptor (Mus musculus, UniProt P32300) (P32300 whole entry): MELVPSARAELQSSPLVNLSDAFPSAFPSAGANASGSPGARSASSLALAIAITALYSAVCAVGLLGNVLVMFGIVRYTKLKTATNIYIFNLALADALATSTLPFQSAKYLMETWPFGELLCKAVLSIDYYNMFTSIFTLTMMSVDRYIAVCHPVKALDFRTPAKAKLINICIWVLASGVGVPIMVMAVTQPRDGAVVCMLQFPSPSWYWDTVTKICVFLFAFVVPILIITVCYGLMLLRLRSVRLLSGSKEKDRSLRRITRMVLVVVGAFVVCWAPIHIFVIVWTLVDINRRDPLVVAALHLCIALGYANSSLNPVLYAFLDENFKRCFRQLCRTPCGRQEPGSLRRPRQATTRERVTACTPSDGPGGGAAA
T2 sequence (P41143 whole entry): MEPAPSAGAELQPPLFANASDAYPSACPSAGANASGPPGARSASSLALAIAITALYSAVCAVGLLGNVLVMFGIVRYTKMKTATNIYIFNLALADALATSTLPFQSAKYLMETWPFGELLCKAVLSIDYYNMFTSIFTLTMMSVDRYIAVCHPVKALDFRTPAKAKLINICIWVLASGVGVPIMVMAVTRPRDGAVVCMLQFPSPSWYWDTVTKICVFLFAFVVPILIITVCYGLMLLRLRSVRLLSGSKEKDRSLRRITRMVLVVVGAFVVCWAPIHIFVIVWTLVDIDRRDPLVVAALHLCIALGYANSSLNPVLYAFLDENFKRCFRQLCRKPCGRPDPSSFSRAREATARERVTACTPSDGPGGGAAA

In turn, `N[C@@H](Cc1ccc(O)cc1)C(=O)N[C@@H]1C/C=C/C[C@H](C(=O)O)NC(=O)[C@H](Cc2ccccc2)NC(=O)CNC1=O` gave an inhibition constant (Ki) in assay [1] of 74.8 nM. Further, the 50% effective concentration (EC50) on Mu-type opioid receptor [2] amounted to 2.65 nM; in assay [7] it was 0.88 nM. Also, the Emax on Mu-type opioid receptor [3] amounted to 70%; in assay [6], 128%. The IC50 in assay [4] is 0.76 nM; at Mu-type opioid receptor [5] it was 5.2 nM.
Regarding `N[C@@H](Cc1ccc(O)cc1)C(=O)N[C@@H]1C/C=C\C[C@H](C(=O)O)NC(=O)[C@H](Cc2ccccc2)NC(=O)CNC1=O`, in assay [1], the Ki stood at 576 nM. Besides, the concentration for a half-maximal effect (EC50) on Mu-type opioid receptor [2] was determined as 2.35 nM; in assay [7], 0.83 nM. Further, the Emax at Mu-type opioid receptor [3] is 65%; in assay [6], 121%. Besides, the values for the concentration for half-maximal inhibition (IC50) (in assay [4]; on Mu-type opioid receptor [5]) were 0.59 nM and 5.3 nM, respectively.
As for `C=CC[C@@H](NC(=O)[C@H](Cc1ccccc1)NC(=O)CNC(=O)[C@@H](CC=C)NC(=O)[C@@H](N)Cc1ccc(O)cc1)C(=O)O`, the affinity in assay [1] corresponds to a Ki of 3870 nM. The IC50 in assay [4] worked out at 5.7 nM; on Mu-type opioid receptor [5], 34 nM.
For `N[C@@H](Cc1ccc(O)cc1)C(=O)N[C@@H]1CCCC[C@H](C(=O)O)NC(=O)[C@H](Cc2ccccc2)NC(=O)CNC1=O` the same measures were 3960 nM, 3.4 nM and 59 nM.
